# Rows were chosen to be rich in hits. Some 3% of all compounds tested hit in one or more screens of this group.
# Lipid droplet = inhibitors of hepatocyte lipid droplet formation, primary screen, imaging, high-throughput imaging, BODIPY stain; AML12 mouse hepatocytes, oleate lipid droplets; inhibition, % at 6.5 µM; 240,000 compounds, 0.4% hits; AID 1656, 2009;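 active = lipid droplet intensity inhibited by at least 50%, with more than 500 cells counted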
#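 Material – mouse AML12 hepatocyte cell line, fixed after treatment · Compound dosing – one dose, 6.5 µM compound · Times – compound with oleate, overnight · Measured by – Image-based BODIPY and DAPI two-channel analysis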
# NPR2 activator = human GC-B receptor activators, primary screen, HEK293 GC-B cells, cGMP TR-FRET, EC30 CNP; Atrial natriuretic peptide receptor 2 (Homo sapiens), P20594; 0% at EC30 CNP, 100% saturating CNP; activation, % at 10 µM; 370,000 compounds, 0.11% hits;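 active = activation at 10 µM reaching about 35% in either raw or pattern-adjusted values, limit read from the data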
# aDG glyco act = activators of alpha-DG glycosylation, primary screen, uHTS, Pro5-aDG cells, AlphaScreen | 360,000 compounds, 0.22% hits | activation, % at 10 µM | alpha-DG glycosylation AlphaScreen (IIH6); 0% Pro5, 100% B10-LARGE cell signal | AID 624168, 2012;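 active = activation of at least 8% versus controls, or a plate z-score of at least 8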;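 note: Pro5 are CHO cells carrying HIG-tagged alpha-DG that lacks glycosylation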
# NPR1 activator = GC-A stimulated cGMP production enhancers – HEK293 GC-A cells, cGMP TR-FRET, EC30 ANP, primary screen | 0% at EC30 ANP, 100% saturating ANP | activation, % at 10 µM | 370,000 compounds, 0.14% hits | AID 1671463, 2021; in the data active = activation above about 40%
# GASC-1 inh = inhibitors of GASC-1 histone demethylase, primary screen, biochemical, fluorescence, DELFIA europium; Lysine-specific demethylase 4C (Homo sapiens), Q9H3R0; 330,000 compounds, 0.069% hits; inhibition, % at 2.35 µM; GST-JMJD2C(1-420) H3K9me3 demethylation;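 active = more than half of a compound's replicate wells show inhibition beyond 50%, single wells judged on their own value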;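 note: signal counts dimethyl H3K9 product captured on neutravidin plate; 0% = median of DMSO wells and 100% = 0.3 times that DMSO median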
# Target sequence (Q9H3R0 1-420 limits assumed): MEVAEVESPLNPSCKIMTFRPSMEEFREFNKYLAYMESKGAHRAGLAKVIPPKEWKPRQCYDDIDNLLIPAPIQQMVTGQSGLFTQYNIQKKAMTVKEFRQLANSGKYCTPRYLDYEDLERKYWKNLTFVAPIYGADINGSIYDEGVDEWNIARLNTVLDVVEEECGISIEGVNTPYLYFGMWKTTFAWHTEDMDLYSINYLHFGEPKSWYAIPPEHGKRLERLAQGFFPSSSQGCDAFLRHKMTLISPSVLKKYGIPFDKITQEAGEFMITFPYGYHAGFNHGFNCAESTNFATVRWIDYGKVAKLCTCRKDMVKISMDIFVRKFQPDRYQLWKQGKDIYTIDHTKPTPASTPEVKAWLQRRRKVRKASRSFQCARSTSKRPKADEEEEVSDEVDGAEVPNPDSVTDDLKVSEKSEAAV
# GRIN3A LBD mod = binders of NR3A ligand-binding domain, primary screen, biophysical, differential scanning fluorimetry, uHTS | Glutamate receptor ionotropic, NMDA 3A (GRIN3A) ligand-binding domain | NR3A LBD differential scanning fluorimetry, Tm shift; 0% = protein alone, 100% = glycine-bound protein | Tm shift relative to glycine control, % at 25 µM | 340,000 compounds, 2.5% hits;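 active = melting temperature shift of at least 10% of the positive control shift, at one fixed dose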
# * marks the source's active call; other numbers are inactive results; . = not tested or not shown.
SMILES,Lipid droplet,NPR2 activator,aDG glyco act,NPR1 activator,GASC-1 inh,GRIN3A LBD mod
Cc1cccc(-c2cccc3c4c([nH]c23)[C@@H]2C[C@H](N(C)C(=O)OCc3ccccc3)[C@H]([C@H](C)O)CN2CC4)c1,.,4.8,.,0.1,.,.
O=S1(=O)CC(N2CC=CC2)CN1C1CCCCC1 (stereo unspecified),.,-1.4,-0.1,1.5,.,.
Cc1cc(C(=O)OCC(=O)Nc2nc(-c3ccccc3)cs2)c(C)o1,.,1.9,-0.1,12.5,-12.6,-4.4
CC1CN(Cc2c(O)ccc3c2oc(=O)c2ccccc23)CC(C)O1 (stereo unspecified),5.0,-3.1,0.1,2.2,53.6*,0.5
Cc1ccc2nc(SCC(=O)c3c(C)[nH]c4ccccc34)[nH]c2c1,24.3,1.9,0.3,-3.8,-12.3,11.8*
O=C(CSc1nc2ccccc2[nH]1)c1c[nH]c2ccccc12,43.0,-7.3,0.1,-3.6,0.5,14.4*
Cc1ccc2nc(SCC(=O)c3c[nH]c4ccccc34)[nH]c2c1,18.7,-9.5,-0.1,-11.7,-15.7,14.8*
O=C(Cc1ccccc1)Nc1nc(-c2cccc([N+](=O)[O-])c2)cs1,-7.4,5.0,0.2,10.7,-6.6,-2.9
Cc1ccccc1NS(=O)(=O)c1ccc(NC(=O)CSCc2ccc(Br)cc2)cc1,-4.1,6.1,0.0,-6.7,10.9,22.2*
COC(=O)c1c(-c2ccc(OC)cc2)oc2ccc(-c3ccc(OC)nc3)cc12,.,-11.8,0.3,-5.1,-4.6,0.5
CCn1c2ccccc2c2cc(NC(=O)COC(=O)c3ccccc3O)ccc21,5.8,-0.3,-0.4,-8.5,0.2,-2.2
Cc1ccc(NC(=O)c2ccco2)cc1C,.,0.9,0.9,-1.2,-0.8,0.9
CNC(=O)CS(=O)(=O)CC(=O)Nc1cc(OCCOC)c(Cl)cc1Cl,3.8,4.2,-0.1,1.9,1.4,-0.8
COC(=O)[C@@]12CCCCC=C1N(CCc1ccc(Cl)cc1)C(=O)[C@H]2CC(=O)NCc1cccc(C(F)(F)F)c1,.,0.6,.,0.8,.,.
CCCn1c(=S)[nH]c2cc(C(=O)N3CCN(C4CCCCC4)CC3)ccc2c1=O,0.7,-3.7,0.4,1.3,0.5,14.8*
O=C(CSc1nnc(-c2cccnc2)n1-c1ccc(Cl)cc1)Nc1cccc2ccccc12,.,-1.8,.,-9.6,.,.
CCC(=O)N1CCc2cc(Br)c(S(=O)(=O)N3CCC(C(=O)NC(C)(C)C)CC3)cc21,.,-3.0,.,-0.8,.,.
Cc1ccc(C)c(NC(=O)CN(C)C(=O)c2cccc(S(=O)(=O)N3CCCC3)c2)c1,.,5.6,0.0,-0.6,.,-1.6
N/C(=N\NS(=O)(=O)c1cc(C(F)(F)F)cc(C(F)(F)F)c1)c1ccccn1,5.3,3.6,0.1,4.5,5.0,-1.3
O=C(/C=C/c1ccc2c(c1)OCO2)NCCSCc1cccc(Cl)c1,.,2.1,-0.2,1.2,3.8,26.1*
COc1cccc(CNC(=O)C2CCCN(c3ncccn3)C2)c1OC (stereo unspecified),.,4.0,.,-1.3,.,.
COc1ccc([C@H]2[C@H](C(=O)OC(C)(C)C)N3N=Cc4ccccc4C3C23C(=O)c2ccccc2C3=O)cc1OC (stereo partly specified),-6.4,.,9.9*,.,20.9,-10.7
CCCOC(=O)c1c(-c2ccc(OC)cc2)oc2ccc(-c3ccc(OC)nc3)cc12,.,-9.8,-0.1,-0.5,6.0,14.8*
O=C(Nc1nccs1)c1cc2c(s1)-c1ccccc1OC2,.,-9.2,-0.1,-0.1,3.6,-7.2
CCOc1ccc(-c2nnc3ccc(SCC(=O)Nc4nc5ccc(C)cc5s4)nn23)cc1,-9.1,0.8,0.6,-3.9,-3.8,21.5*
SMILES,Lipid droplet,NPR2 activator,aDG glyco act,NPR1 activator,GASC-1 inh,GRIN3A LBD mod
Nc1nc(CSC(=S)N2CCOCC2)nc(Nc2ccccc2)n1,3.7,2.8,0.1,-0.8,9.1,-0.9
CCCCn1c(N)c(N(CCOC)C(=O)c2ccc(S(=O)(=O)N3CCCCC3)cc2)c(=O)[nH]c1=O,.,2.6,0.1,2.9,-7.1,0.6
COc1cc2c3nnc(-c4ccc(F)cc4)c-3cn(Cc3cccc(F)c3)c2cc1OC,-4.0,.,0.2,.,7.1,1.1
O=C(O)Cn1cc(F)c(=O)[nH]c1=O,.,.,-0.3,.,2.8,-3.7
O=C(COc1ccc(-c2nnco2)cc1)Nc1c(F)cccc1F,.,-3.4,0.0,1.5,7.1,14.1*
COc1ccc(C(=O)/C=C/C(=O)N(Cc2ccc(F)cc2)C(C(=O)NC2CCCCC2)c2ccncc2)c(O)c1 (stereo unspecified),-12.8,.,0.3,.,-2.8,4.1
O=C1CC(N(Cc2ccc3c(c2)OCO3)C(=O)Nc2ccc(F)cc2)C(=O)N1c1ccccc1 (stereo unspecified),-23.0,1.3,-0.1,0.6,0.0,26.7*
Fc1ccccc1-c1nc(-c2ccc(Cl)cc2)no1,.,-2.1,-0.5,15.1,-1.7,21.4*
Cc1ccc(C(=O)N/N=C/c2ccc(OC(=O)c3ccccc3Cl)cc2)cn1,-0.2,2.0,-0.1,3.7,15.1,12.5*
C=CCn1c(SCC(=O)Nc2ccc(O)cc2)nc2sc(CC)cc2c1=O,3.6,-11.7,-0.1,-19.1,2.6,33.5*
CCC(c1ccc(O)cc1)C(CC)c1ccc(O)cc1 (stereo unspecified),.,9.2,-0.2,5.4,.,-28.2
CC(C)c1ccc(C2NC(=S)NC3=C2C(=O)CCC3)cc1 (stereo unspecified),4.3,0.7,-0.2,50.2*,-9.0,-15.5
COc1ccc2c(c1)cc(C(=O)N/N=C/c1c(O)c(C(=O)O)cc3ccccc13)n2C,-11.4,-4.7,-0.4,2.0,3.9,11.2*
O=C(Nc1ccc(OCC(F)(F)C(F)F)c(C(F)(F)F)c1)c1ccccc1O,7.3,2.7,-0.3,15.3,-6.9,33.5*
CC(C)(C)CC(C)(C)NC(=S)Nc1ccc(S(=O)(=O)N2CCOCC2)cc1,11.5,0.8,0.6,-3.2,8.2,22.1*
CN(Cc1ccccc1)S(=O)(=O)c1cccc(C(=O)OCc2ccc(C(F)(F)F)cc2)c1,.,5.3,.,1.7,.,.
CCOc1ccc(NC(=O)Nc2ccc3c(c2)N(C)C(=O)CS3)cc1,12.1,13.9,0.0,-0.3,18.6,18.4*
N#CCCN(CCC#N)S(=O)(=O)c1ccc(C(=O)Nc2nc(-c3ccccc3)c(C(=O)c3ccccc3)s2)cc1,13.4,-0.5,-0.1,-1.3,-2.3,11.7*
COCCCN1C(=O)[C@H](CC(=O)NCCCCc2ccccc2)[C@]2(C(=O)OC)CCCCC=C12,.,3.1,.,0.2,.,.
CC(C)CN1C(=O)[C@@]2(CC(=O)N(C)C2c2ccccc2)c2cc(-n3cc(CN(C)C)nn3)ccc21 (stereo partly specified),.,-1.9,.,5.7,.,.
